Bioassay records from PubChem.
aDG glyco up = increases alpha dystroglycan glycosylation; activation, % at 10 µM; Pro5-aDG cells, alpha-DG glycosylation AlphaScreen (IIH6); 0% Pro5, 100% B10-LARGE cell signal; actives 0.22% (n = 360,000); AID 624168;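 active means activation of at least 8% versus controls, or a plate z-score of at least 8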;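 further: Pro5 are CHO cells carrying HIG-tagged alpha-DG that lacks glycosylation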
Lipid droplet = modulators of hepatic lipid droplet formation | AID 1656 | AML12 mouse hepatocytes, oleate lipid droplets, BODIPY imaging | inhibition, % at 6.5 µM | actives 0.4% (n = 240,000);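 active means lipid droplet intensity inhibited by at least 50%, with more than 500 cells counted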
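Assay system: AML12 hepatocytes (mouse); Probe or stimulus: oleic acid at 100 µM to induce lipid droplet formation; Dosing: compound at 6.5 µM only; Schedule: compound with oleate, overnight; Detection: fluorescence imaging, 20x objective, two fields per well; Measure: % inhibition of lipid droplet signal.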
JMJD2C inh = blocks human GASC-1 demethylase activity. Q9H3R0. GST-JMJD2C(1-420) H3K9me3 demethylation, DELFIA europium. inhibition, % at 2.35 µM. actives 0.069% (n = 330,000);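 active means more than half of a compound's replicate wells show inhibition beyond 50%, single wells judged on their own value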;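 further: signal counts dimethyl H3K9 product captured on neutravidin plate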
NR3A LBD binder = modulates the human NR3A ligand-binding domain. NR3A LBD differential scanning fluorimetry, Tm shift; 0% = protein alone, 100% = glycine-bound protein. actives 2.5% (n = 340,000). Tm shift relative to glycine control, % at 25 µM. AID 1259313;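 active means melting temperature shift of at least 10% of the positive control shift, at one fixed dose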
NPR2 activator = GC-B (human) receptor activation. P20594. HEK293-GC-B cells, CNP EC30, cGMP TR-FRET; 0% at EC30 CNP, 100% saturating CNP. activation, % at 10 µM. actives 0.11% (n = 370,000). AID 1920062;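 active means activation at 10 µM reaching about 35% in either raw or pattern-adjusted values, limit read from the data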
NPR1 activator = GC-A (human) enzyme activation; P16066; HEK293 GC-A cells, cGMP TR-FRET, EC30 ANP; 0% at EC30 ANP, 100% saturating ANP; activation, % at 10 µM; actives 0.14% (n = 370,000); in the data active means activation above about 40%
Hits are given with their value; 0 = inactive; - = not tested or not shown. Sampled rows, rich in hits. Any-hit rate of the full collection: about 3%.

SMILES	aDG glyco up	Lipid droplet	JMJD2C inh	NR3A LBD binder	NPR2 activator	NPR1 activator
COc1ccc(NC(=O)c2cc(-c3ccc(F)cc3OC(C)C)n[nH]2)c(OC)c1	0	-	-	-	0	0
COc1ccc(/C=C2\SC(=S)NC2=O)cc1OS(=O)(=O)c1ccc(NC(C)=O)cc1	0	0	0	18.1	0	0
COC(=O)[C@H](CC(C)C)N(Cc1cn(Cc2ccc(C)cc2)nn1)S(=O)(=O)c1ccccc1Br	-	-	-	-	0	0
Cc1nc(C)c(-c2csc(Nc3ccc(F)cc3)n2)s1	0	0	0	15	0	0
O=C(Nc1cccc(NC(=O)c2ccc(-c3ccc(Br)cc3)o2)c1)c1ccccc1	0	0	0	0	0	0
CCC1CCc2c(sc(NC(=O)CSc3nc(-c4ccco4)cc(C(F)(F)F)n3)c2C#N)C1 (stereo not drawn)	0	0	0	12.1	0	0
Cc1onc(-c2ccccc2Cl)c1C(=O)OCC(=O)c1ccc2c(c1)OCCO2	0	-	0	12	0	0
O=[N+]([O-])c1ccc(O)c(/C=N\N=C2c3ccccc3-c3ccccc32)c1	0	0	0	14	0	0
O=C(c1ccccc1C(F)(F)F)N1CCC(Oc2cccnc2)CC1	-	-	-	-	0	0
Clc1ccc2[nH]c3c(c2c1)CCc1cn[nH]c1-3	0	-	0	18	0	0
COc1ccc(N2CCN(C(=O)CSc3nnc(-c4ccco4)n3C)CC2)cc1	-	0	64.1	0	0	0
Cc1cc(C2=CC(=O)C[C@H](c3ccc(F)cc3)C2)ccc1F	0	-	-	-	0	0
N/C(=N\OC(=O)c1ccc2ccccc2c1)c1cccc([N+](=O)[O-])c1	0	0	0	35.0	0	0
O=C(O)CN1C(=O)/C(=C\c2ccccc2OCc2ccc(Cl)cc2)SC1=S	0	0	0	0	0	0
CCOc1ccc(-n2c(SCC(=O)Nc3ccc(S(=O)(=O)Nc4cc(C)nc(C)n4)cc3)nnc2-c2ccc(OC)cc2)cc1	-	-	-	-	0	0
C=CCNC(=O)c1ccc(-c2nc(-c3ccc(Cl)c(Cl)c3)cs2)cc1	0	-	0	31	0	0
O=C(Nc1cccc([N+](=O)[O-])c1)c1ccc2c(c1)C(=O)N(c1ccccn1)C2=O	0	0	0	0	0	42
COc1cccc(NC(=O)CSc2nnc(NC(=O)c3ccco3)s2)c1	0	0	0	0	0	0
O=C(/C=C/c1cccnc1)c1ccc(NC(=O)c2cccc(Br)c2)cc1	0	-	0	26	0	0
CCCCN(C(=O)c1ccccc1Br)C(c1ccc(OC)cc1)c1nc2ccccc2[nH]1 (stereo not drawn)	0	-	-	-	0	0
Cc1ccc(-c2n[nH]c(=S)n2/N=C/c2sccc2C)cc1	0	0	0	15	0	0
CC(C)(C)OC(=O)N1CCC(c2ccc[nH]2)(c2c[nH]c3ccccc23)CC1	-	-	-	-	0	0
CC(=O)Nc1ccc(Nc2nc(C(F)(F)F)nc3c2nnn3Cc2ccccc2Cl)cc1	0	0	0	13.2	0	0
CCOc1ncccc1C(=O)N(C)CC(=O)Nc1ccc(C)cc1	0	0	0	0	0	0
O=C(NCCNC(=O)Nc1ccc(Cl)cc1)Nc1ccc(Cl)cc1	0	-	-	22	0	0
SMILES	aDG glyco up	Lipid droplet	JMJD2C inh	NR3A LBD binder	NPR2 activator	NPR1 activator
Cc1ccc(NC(=S)Nc2cccc3ccccc23)cc1F	0	0	0	16	0	0
CCN1CCCCC(NC(=O)c2ccccc2OC)C1=O (stereo not drawn)	-	-	-	-	0	0
O=C(Nc1ccccc1)c1cccc(N2C(=O)C3C4C=CC(C4)C3C2=O)c1 (stereo not drawn)	0	0	0	0	0	0
Cn1nc(C(F)(F)F)c2cc(C(=O)Nc3ccc(C(F)(F)F)cc3)sc21	0	0	0	15.4	0	0
O=c1oc2ccccc2nc1/C=C(\O)c1ccccc1	0	0	0	0	0	0
CC(C)C(=O)Nc1cccc(C(=O)Nc2ccc(S(=O)(=O)N3CCOCC3)cc2)c1	0	-	0	0	0	0
N#Cc1ccccc1NC(=O)CN(Cc1ccccc1)Cc1ccccc1	0	0	0	16.2	0	0
COc1ccccc1NS(=O)(=O)c1cc(NC(=S)Nc2cc(C)cc(C)c2)ccc1Cl	0	0	0	20	0	0
CCCn1c(=O)c(C(=O)NCCc2ccc(Cl)cc2)c(O)c2ccccc21	0	0	0	0	0	0
Cn1c(SC/C=C/c2ccccc2)nnc1-c1ccco1	0	0	0	12.3	0	0
Cn1c(N)c(C(=O)COC(=O)c2cc(-c3ccco3)nc3ccccc23)c(=O)n(C)c1=O	0	0	0	0	0	0
O=C(Nc1ccc(F)cc1)Nc1csc2ccccc12	0	0	0	34	0	0
O=C(c1ccccc1)c1ccc(OCCn2cnc3ccccc3c2=O)cc1	0	-	0	0	0	0
O=C(Nc1cccc(NC(=O)c2ccc(-c3cccc(Br)c3)o2)c1)c1ccco1	0	-	0	13	0	0
COc1cccc(-c2nn(C)c3sc(C(=O)NCCCN(C)Cc4ccccc4)cc23)c1	0	0	0	0	0	0
CC(C)n1c(O)c(N=NC(=O)CNC(=O)Cc2ccc(Cl)cc2)c2ccccc21	0	0	0	0	0	0
C=CCN(C)C(C#CCCCC)c1ccccc1 (stereo not drawn)	-	-	-	-	0	0
O=C(Nc1cccc(Cl)c1)c1nc[nH]c1C(=O)NCc1ccccc1	0	-	0	17	0	0
O=C(Cc1ccc(Br)cc1)Nc1ccccc1Sc1ccccc1	0	-	0	18.9	0	0
COc1ccc(S(=O)(=O)NNC(=O)c2cc3cc4ccccc4nc3s2)cc1	0	0	0	28.9	0	0
CCS(=O)(=O)c1ncc(Cl)c(C(=O)Nc2ccc(S(=O)(=O)N3CCCC(C)C3)cc2)n1 (stereo not drawn)	0	0	0	0	41.4	43.5
CCn1cc(S(=O)(=O)NCCc2ccccc2OC)cn1	0	0	0	11	0	0
CC(=O)c1ccc(NC(=O)c2cccc(NC(=O)c3ccccc3)c2)cc1	0	0	0	0	0	0
CC(=O)Nc1ccc(-c2csc(Nc3ccccn3)n2)cc1	0	0	0	30	0	0
CCc1cccc2c(C(=O)CN3C(=O)C(=O)N(C4CCCC4)C3=O)c[nH]c12	0	-	-	23	0	0
Cc1ccc(C(=O)Nc2ccc3ncccc3c2)cc1	0	0	0	0	0	0
O=C(COc1ccccc1)NC(NC(=S)Nc1ccccc1O)C(Cl)(Cl)Cl (stereo not drawn)	0	-	0	0	0	0
O=C(c1ccc(Cl)cc1)N1CCN(c2cccc3[nH]ccc23)CC1	0	0	0	15.4	0	0
COc1ccc(N=C2NC(=O)/C(=C/c3ccc(O)c(OC)c3)S2)cc1	0	0	0	19.8	0	0
CC(=O)c1ccc(NS(=O)(=O)c2ccc3ccccc3c2)cc1	0	0	0	0	0	0
